Laboratory results as given in ChEMBL document CHEMBL2311315, “Radiosynthesis and evaluation of [¹¹C-carbonyl]-labeled carbamates as fatty acid amide hydrolase radiotracers for positron emission tomography” (J Med Chem, 2013).

What was measured:
[1] = Half life in phosphate buffer at pH 7.4 by HPLC analysis; format: physicochemical
[2] = molecular target: T1, Fatty-acid amide hydrolase 1 (Rattus norvegicus) (UniProt P97612); assay: Inhibition of FAAH-mediated [3H]anandamide hydrolysis in rat brain homogenate assessed as [3H]ethanolamine production at 100 nM incubated for 60 mins prior to substrate addition measured after 10 mins by liquid scintillation counting analysis relative to control; format: tissue-based
T1 sequence (whole entry): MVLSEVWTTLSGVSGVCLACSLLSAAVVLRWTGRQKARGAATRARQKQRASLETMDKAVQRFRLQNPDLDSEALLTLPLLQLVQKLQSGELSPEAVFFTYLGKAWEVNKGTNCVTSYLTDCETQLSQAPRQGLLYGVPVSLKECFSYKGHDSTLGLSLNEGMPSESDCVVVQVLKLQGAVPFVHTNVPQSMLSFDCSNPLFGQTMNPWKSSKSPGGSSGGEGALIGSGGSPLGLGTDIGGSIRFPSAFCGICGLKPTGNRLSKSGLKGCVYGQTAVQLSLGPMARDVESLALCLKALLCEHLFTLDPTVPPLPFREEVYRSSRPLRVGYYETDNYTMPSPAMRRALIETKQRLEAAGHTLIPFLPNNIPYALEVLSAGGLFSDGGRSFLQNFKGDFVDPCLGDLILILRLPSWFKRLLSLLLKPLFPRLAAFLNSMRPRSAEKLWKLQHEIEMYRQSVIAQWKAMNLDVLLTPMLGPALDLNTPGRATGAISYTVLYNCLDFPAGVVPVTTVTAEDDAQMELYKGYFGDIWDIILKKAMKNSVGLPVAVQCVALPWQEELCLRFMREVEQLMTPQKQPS
Summary of the method: (§1)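 Rat brain homogenate (0.5 μg protein) preincubated with inhibitor 60 min, then 0.5 μM [3H]anandamide (ethanolamine-labelled) added and incubated a further 10 min at 37 °C. Reaction stopped with charcoal in 0.5 M HCl; aqueous [3H]ethanolamine counted by liquid scintillation with quench correction. Values are % inhibition ± SEM, n = 3.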

[3] = molecular target: T1, Fatty-acid amide hydrolase 1 (Rattus norvegicus); assay: Inhibition of FAAH-mediated [3H]anandamide hydrolysis in rat brain homogenate assessed as [3H]ethanolamine production at 10 nM incubated for 60 mins prior to substrate addition measured after 10 mins by liquid scintillation counting analysis relative to control; format: tissue-based; summary of the method: as §1
[4] = molecular target: T1, Fatty-acid amide hydrolase 1 (Rattus norvegicus); assay: Inhibition of FAAH-mediated [3H]anandamide hydrolysis in rat brain homogenate assessed as [3H]ethanolamine production at 1 nM incubated for 60 mins prior to substrate addition measured after 10 mins by liquid scintillation counting analysis relative to control; format: tissue-based
Summary of the method: (§2)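 Rat brain homogenate (0.5 μg protein) preincubated with inhibitor 60 min, then 0.5 μM [3H]anandamide (ethanolamine-labelled) added and incubated a further 10 min at 37 °C. Reaction stopped with charcoal in 0.5 M HCl; aqueous [3H]ethanolamine counted by liquid scintillation with quench correction.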

[5] = molecular target: T1, Fatty-acid amide hydrolase 1 (Rattus norvegicus); assay: Inhibition of FAAH-mediated [3H]anandamide hydrolysis in rat brain homogenate assessed as [3H]ethanolamine production at 0.1 nM incubated for 60 mins prior to substrate addition measured after 10 mins by liquid scintillation counting analysis relative to control; format: tissue-based; summary of the method: as §2
[6] = 1-octanol-phosphate buffer partition coefficient, log D of the compound at pH 7.4; format: physicochemical; details: octanol/water
Summary of the method: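 Radiotracer partitioned between 1-octanol and 0.02 M phosphate buffer, pH 7.4. Each determination replicated six times.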

[7] = tested on: Rattus norvegicus; assay: Biodistribution in URB597-pretreated Sprague-Dawley rat brain parenchyma at 0.3 to 0.8 nmol, iv administered 30 mins after […]-treatment measured after 60 mins by gamma counting analysis; format: ADME, organism-based; details: in vivo, 1 h
Summary of the method: (§3)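 Rats (n = 3–4) were injected iv with [11C]-radiotracer as in the biodistribution procedure. At various times, whole brain was homogenized and exhaustively extracted with aqueous acetonitrile. Extracted (unbound) and tissue-bound radioactivity were counted. Binding rate was fitted to a one-phase exponential association, Y = Ymax(1 − exp(−KX)). Blocking used ip pretreatment with the FAAH inhibitor.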

[8] = Half life in URB597-pretreated Sprague-Dawley rat brain parenchyma at 0.3 to 0.8 nmol, iv administered 30 mins after […]-treatment; format: ADME, organism-based; summary of the method: as §3
[9] = tested on: Cortex; assay: Biodistribution in URB597-pretreated Sprague-Dawley rat brain cortex at 0.3 to 0.8 nmol, iv administered 30 mins after URB597-treatment measured after 40 mins by gamma counting analysis; format: ADME, organism-based; details: in vivo
Summary of the method: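 Rats received 2 mg/kg ip (2 mL/kg saline with Tween 80) of the FAAH inhibitor, or vehicle alone, 30 min before tracer. Tracer was 30–60 MBq iv by tail vein (0.3–0.8 nmol; buffered saline, 0.5% Tween 80), n = 5. Cortex was excised at 40 min, weighed, gamma counted and decay-corrected. Reported as SUV, mean ± SD. Compared with vehicle by Student's t test.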

[10] = tested on: Hypothalamus; assay: Biodistribution in Sprague-Dawley rat brain hypothalamus at 0.3 to 0.8 nmol, iv after 40 mins by gamma counting analysis; format: ADME, organism-based; details: in vivo
Summary of the method: (§4)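 Conscious male Sprague–Dawley rats (300–350 g), n = 5 per time point, received 30–60 MBq [11C]-radiotracer (70–170 GBq/μmol; 0.3–0.8 nmol) iv by tail vein in buffered saline with 0.5% Tween 80. Decapitated at 2 or 40 min. Dissected regions were weighed and gamma counted, decay-corrected to injection. Reported as SUV (%ID/g […]), mean ± SD.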

[11] = tested on: Hypothalamus; assay: Biodistribution in Sprague-Dawley rat brain hypothalamus at 0.3 to 0.8 nmol, iv after 2 mins by gamma counting analysis; format: ADME, organism-based; details: in vivo; summary of the method: as §4
[12] = tested on: Cortex; assay: Biodistribution in Sprague-Dawley rat brain cortex at 0.3 to 0.8 nmol, iv after 40 mins by gamma counting analysis; format: ADME, organism-based; details: in vivo; summary of the method: as §4
[13] = tested on: Cortex; assay: Biodistribution in Sprague-Dawley rat brain cortex at 0.3 to 0.8 nmol, iv after 2 mins by gamma counting analysis; format: ADME, organism-based; details: in vivo; summary of the method: as §4
[14] = tested on: Brain; assay: Drug uptake in URB597-pretreated Sprague-Dawley rat brain parenchyma at 0.3 to 0.8 nmol, iv administered 30 mins after […]-treatment measured after 40 mins by gamma counting analysis; format: ADME, organism-based; details: in vivo; summary of the method: as §3
[15] = tested on: Brain; assay: Drug uptake in URB597-pretreated Sprague-Dawley rat brain parenchyma at 0.3 to 0.8 nmol, iv administered 30 mins after […]-treatment measured after 5 mins by gamma counting analysis; format: ADME, organism-based; details: in vivo; summary of the method: as §3
[16] = tested on: Plasma; assay: Percentage unbound in human plasma after 10 mins by ultrafiltration method; format: ADME, cell-free
Summary of the method: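 Human plasma from 6 blood samples was spiked with [11C]-radiotracer, held 10 min at ambient temperature, then ultrafiltered by centrifugation. Ultrafiltrate and plasma were counted and weighed. Binding to the device was corrected using pH 7.4 phosphate buffer in place of plasma.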

[17] = molecular target: T1, Fatty-acid amide hydrolase 1 (Rattus norvegicus); assay: Ratio of IC50 for FAAH in rat brain homogenate in the absence of preincubation phase to IC50 for FAAH in rat brain homogenate after 45 mins preincubation phase; format: tissue-based
[18] = molecular target: T2, Fatty-acid amide hydrolase 1 (Rattus norvegicus, UniProt P97612); assay: Inhibition of FAAH-mediated [3H]anandamide hydrolysis in rat brain homogenate assessed as [3H]ethanolamine production incubated for 45 mins prior to substrate addition measured after 10 mins by liquid scintillation counting analysis; format: tissue-based
T2 sequence (P97612 whole entry): T1 sequence (whole entry)
Summary of the method: (§5)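 Rat brain homogenate (0.5 μg protein) preincubated with inhibitor at 37 °C for 45 or 90 min, eight concentrations over 0.1–30 nM or six over 1–50 nM. Then 0.5 μM [3H]anandamide added for a further 10 min at 37 °C. Charcoal/HCl stop; [3H]ethanolamine in aqueous phase counted by scintillation. pI50 ± value reported, converted to IC50.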

[19] = molecular target: T2, Fatty-acid amide hydrolase 1; assay: Inhibition of FAAH-mediated [3H]anandamide hydrolysis in rat brain homogenate assessed as [3H]ethanolamine production incubated for 90 mins prior to substrate addition measured after 10 mins by liquid scintillation counting analysis; format: tissue-based; summary of the method: as §5

SUV [9]	SUV [10]	SUV [11]	Drug uptake [12] [%]	SUV [12]	SUV [13]	Compound	t1/2 [1] [h]	inhibition [2] [%]	inhibition [3] [%]	inhibition [4] [%]	inhibition [5] [%]	logD [6]	other results
						CN1CCC(NC(=O)Oc2cccc(C3=NCCO3)c2)CC1	0.8	8	3	12	6		
						O=C(NC1CCCCC1)Oc1cccc(C2=NCCO2)c1	5.1	99	97	31	0.2	3.01	
						CN1CCC(NC(=O)Oc2cccc(-c3ccccc3)c2)CC1		13	6	9	6		
0.36	1.14	1.61	80	2.49	2.4	O=[11C](NC1CCCCC1)Oc1ccc(O)c(-c2ccccc2)c1							Drug uptake [7]: 90%; half-life [8]: 6.6 min
						O=C(NC1CCC1)Oc1ccc(O)c(-c2ccccc2)c1	89	101	70	8	-0.1	3.42	
0.27	1.25	1.21	80	2.49	1.63	CCCCCCN[11C](=O)Oc1ccc(O)c(-c2ccccc2)c1							
						O=C(NC1CCCC1)Oc1ccc(O)c(-c2ccccc2)c1	138	99	80	15	-8	2.8	
						CCCCCCNC(=O)Oc1ccc(O)c(-c2ccccc2)c1	77	100	97	44	9	3.67	Fu [16]: 0.35%
						CN1CCC(NC(=O)Oc2ccc(O)c(-c3ccccc3)c2)CC1	25	12	1	-0.5	2		
						O=C(NC1CCCC1)Oc1cccc(C2=NCCO2)c1	4.6	99	40	4	-2	2.35	
0.23	1.48	1.81	80	3.37	2.68	O=[11C](NC1CCC1)Oc1ccc(O)c(-c2ccccc2)c1							
						CCCCCCNC(=O)Oc1cccc(C2=NCCO2)c1	8.7	100	100	74	9	3.33	Ratio IC50 [17]: 4; IC50 [18]: 1.2 nM; IC50 [19]: 0.55 nM
						NC(=O)c1cccc(-c2cccc(OC(=O)NC3CCCCC3)c2)c1 [URB-597]	19					3.61	Fu [16]: 0.48%
						O=C(NC1CCCCC1)Oc1ccc(O)c(-c2ccccc2)c1	121	101	69	4	-2	2.85	Ratio IC50 [17]: 4; IC50 [18]: 9.4 nM; IC50 [19]: 4.9 nM; Fu [16]: 0.75%

Compound	SUV [9]	SUV [10]	SUV [11]	Drug uptake [12] [%]	SUV [12]	SUV [13]	t1/2 [1] [h]	inhibition [2] [%]	inhibition [3] [%]	inhibition [4] [%]	inhibition [5] [%]	logD [6]	other results
O=[11C](NC1CCCC1)Oc1ccc(O)c(-c2ccccc2)c1	0.33	1.22	1.87	80	3.09	2.36							Drug uptake [7]: 90%; half-life [8]: 5.5 min; Drug uptake [14]: Not Active; Drug uptake [15]: Not Active
NC(=O)c1cccc(-c2cccc(O[11C](=O)NC3CCCCC3)c2)c1	0.17	0.51	0.47	80	0.94	0.79							
